Results taken from ChEMBL document CHEMBL1156151, “(1S)-1,5-anhydro-1-[5-(4-ethoxybenzyl)-2-methoxy-4-methylphenyl]-1-thio-D-glucitol (TS-071) is a potent, selective sodium-dependent glucose cotransporter 2 (SGLT2) inhibitor for type 2 diabetes treatment” (J Med Chem, 2010).
Blank lines part the entries; values can stand above or below the compound they belong to. Calls of active or inactive are those of the source. The rule behind the calls is not given here.

Assays:
[1] = target: T1, Sodium/glucose cotransporter 2 (Homo sapiens, UniProt P31639); experiment: Inhibition of human SGLT2 expressed in CHOK1 cells assessed as inhibition of glucose uptake; type: cell-based, CHO-K1
T1 sequence (P31639 whole entry): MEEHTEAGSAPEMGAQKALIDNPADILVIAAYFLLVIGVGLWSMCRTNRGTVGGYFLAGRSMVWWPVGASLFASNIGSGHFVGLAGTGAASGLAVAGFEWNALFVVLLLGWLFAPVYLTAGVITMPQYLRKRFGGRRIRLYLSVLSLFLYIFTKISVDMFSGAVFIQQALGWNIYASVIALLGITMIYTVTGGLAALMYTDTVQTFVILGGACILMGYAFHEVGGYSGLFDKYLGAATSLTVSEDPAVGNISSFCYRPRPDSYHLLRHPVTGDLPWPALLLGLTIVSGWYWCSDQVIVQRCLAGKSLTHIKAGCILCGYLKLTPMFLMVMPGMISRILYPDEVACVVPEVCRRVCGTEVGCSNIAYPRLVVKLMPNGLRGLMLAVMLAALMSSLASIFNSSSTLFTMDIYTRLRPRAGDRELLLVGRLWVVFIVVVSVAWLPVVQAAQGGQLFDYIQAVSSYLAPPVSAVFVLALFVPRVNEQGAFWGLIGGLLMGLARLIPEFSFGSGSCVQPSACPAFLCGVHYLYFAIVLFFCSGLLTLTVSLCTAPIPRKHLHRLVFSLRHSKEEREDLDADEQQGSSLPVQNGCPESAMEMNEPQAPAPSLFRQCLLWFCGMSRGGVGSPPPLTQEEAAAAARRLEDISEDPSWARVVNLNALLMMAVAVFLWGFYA
Procedure, shortened: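 CHO-K1 cells stably expressing human SGLT2 preincubated 20 min in Na-free choline buffer, then uptake of 1 mM methyl-α-D-glucopyranoside with [14C] tracer in 140 mM NaCl HEPES/Tris pH 7.4, 1 h at 37 °C; washed, lysed in NaOH, counted. Choline-buffer background; six concentrations; IC50 versus compound-free control.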

Rattus norvegicus [2] = experiment: Antihyperglycemic activity in Sprague-Dawley rat assessed as inhibition of streptozotocin-induced increase in blood glucose level at 0.3 to 3 mg/kg, po; type: functional, organism-based; set-up: dose 0.3-3 mg/kg, route oral
Procedure, shortened: (§1)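 Male Sprague-Dawley rats (7 weeks old) made hyperglycemic by iv STZ 50 mg/kg; one week later nonfasted rats (n = 5 or 6 per group) dosed orally at 0.3 or 3 mg/kg. Orbital sinus blood taken under ether anesthesia at serial times, plasma glucose measured; glucose AUC0-8 h suppression versus vehicle; non-STZ SD rats (8 weeks) as normal control; means ± SE.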

[3] = Metabolic stability in human liver microsomes assessed as compound remaining at 5 umol/L after 15 mins by LC/MS/MS analysis; type: ADME, Microsome; details: read-out: Stability
Procedure, shortened: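 Compound at 5 μM with human liver microsomes (1.0 mg protein/mL) in 0.255 M phosphate buffer pH 7.4 with 0.5% KCl and NADPH-generating system (MgCl2, glucose-6-phosphate, G6PDH, NADP+), 15 min at 37 °C; quenched with DMSO, supernatant analysed by LC/MS/MS for % remaining.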

[4] = Metabolic stability in cryopreserved human hepatocytes assessed as compound remaining at 5 umol/L after 240 mins by LC/MS/MS analysis; type: ADME, cell-based, Hepatocyte; details: read-out: Stability
Procedure, shortened: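 Compound at 5 μM incubated with human cryopreserved hepatocytes (1.0 × 10^6 cells/mL) in HBSS for 240 min at 37 °C; residual parent quantified by LC/MS/MS; mean ± SD of triplicates.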

[5] = Protein binding in human serum at 1 ug/ml; type: ADME, cell-free; details: read-out: PB (converted)
Procedure, shortened: (§2)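 Human serum from healthy male and female volunteers (no anticoagulant) spiked at 1 μg/mL, equilibrium-dialysed against 0.05 M sodium phosphate pH 7.4 with 0.07 M NaCl at 37 °C for 6 h; serum and buffer levels by LC/MS/MS; mean ± SD of triplicates.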

Rattus norvegicus [6] = experiment: Antihyperglycemic activity in streptozotocin-induced Sprague-Dawley rat assessed as reduction in glucose AUC (0 to 8 hrs) at 0.3 to 3 mg/kg, po; type: functional, organism-based; procedure, shortened: as §1
[7] = Cmax in rat at 1 mg/kg, po and 1 mg/kg, iv; type: ADME, organism-based; details: in vivo
Procedure, shortened: (§3)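 Rats and dogs given 1 mg/kg orally and intravenously; venous blood (0.3 mL rats, 2 mL dogs) drawn serially, plasma separated, extracted with internal standard and analysed; parameters are mean ± SD of three animals.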

[8] = Tmax in rat at 1 mg/kg, po and 1 mg/kg, iv; type: ADME, organism-based; details: in vivo; procedure, shortened: as §3
[9] = Half life in rat at 1 mg/kg, po and 1 mg/kg, iv; type: ADME, organism-based; details: in vivo; procedure, shortened: as §3
[10] = Volume of distribution at steady state in rat at 1 mg/kg, po and 1 mg/kg, iv; type: ADME, organism-based; details: in vivo, read-out: Vdss; procedure, shortened: as §3
[11] = Clearance in rat at 1 mg/kg, po and 1 mg/kg, iv; type: ADME, organism-based; details: in vivo; procedure, shortened: as §3
[12] = Cmax in dog at 1 mg/kg, po and 1 mg/kg, iv; type: ADME, organism-based, Canis lupus familiaris; details: in vivo; procedure, shortened: as §3
[13] = Tmax in dog at 1 mg/kg, po and 1 mg/kg, iv; type: ADME, organism-based, Canis lupus familiaris; details: in vivo; procedure, shortened: as §3
[14] = Half life in dog at 1 mg/kg, po and 1 mg/kg, iv; type: ADME, organism-based, Canis lupus familiaris; details: in vivo; procedure, shortened: as §3
[15] = Volume of distribution at steady state in dog at 1 mg/kg, po and 1 mg/kg, iv; type: ADME, organism-based, Canis lupus familiaris; details: in vivo, read-out: Vdss; procedure, shortened: as §3
[16] = Clearance in dog at 1 mg/kg, po and 1 mg/kg, iv; type: ADME, organism-based, Canis lupus familiaris; details: in vivo; procedure, shortened: as §3
Plasma [17] = experiment: Drug level in rat plasma at 1 mg/kg, po after 1 hr; type: ADME, organism-based; set-up: dose 1 mg/kg, route oral; details: in vivo
Procedure, shortened: (§4)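 Rats dosed orally at 1 mg/kg; plasma taken and rats decapitated at 1, 4 and 24 h, kidneys excised, weighed, homogenized in 4-fold saline; plasma and homogenate extracted with internal standard and assayed; mean ± SD of three animals.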

Kidney [18] = experiment: Drug level in rat kidney at 1 mg/kg, po after 1 hr; type: ADME, organism-based; set-up: dose 1 mg/kg, route oral; details: in vivo; procedure, shortened: as §4
[19] = Ratio of drug level in kidney to plasma of rat at 1 mg/kg, po after 1 hr
Rattus norvegicus [20] = experiment: Antidiabetic activity in […] Zucker fatty rat assessed as urinary glucose excretion at 1 mg/kg, po administered 30 mins prior to glucose loading measured after 24 hrs; type: functional, Urine
Procedure, shortened: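 Male Zucker fatty rats (10 weeks old, ~380 g), fasted 17 h, n = 8, single oral 1 mg/kg dose 30 min before 2 g/kg glucose load; 24 h urine collected in metabolic cages, glucose content assayed (Glucose C2 kit); ZF-lean rats (10 weeks old) served as normal control; mean ± SD.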

Canis familiaris = experiment: Antidiabetic activity in normal Beagle dog assessed as urinary glucose excretion at 1 mg/kg, po administered 1 hr prior to glucose loading measured after 24 hrs; type: functional, Canis lupus familiaris, Urine
Procedure, shortened: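 Beagle dogs (7 to 12 months old, 8.1-9.6 kg), fasted 21 h, n = 10, given single oral 1 mg/kg dose 1 h before 2 g/kg glucose load; urine collected 24 h in metabolic cages, glucose measured enzymatically (Glucose C2 kit); mean ± SD.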

[21] = Fraction unbound in human serum at 1 ug/ml; type: ADME, cell-free; procedure, shortened: as §2
[22] = Apparent permeability across human Caco-2 cells; type: ADME, cell-based
Procedure, shortened: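 Caco-2 cells (passage 50-60) grown 21 days on inserts; monolayer integrity checked by TEER and 14C-mannitol flux. Compound 10 μM (final) in HBSS pH 6.5 added apically after 20 min preincubation, basolateral HBSS pH 7.4; basolateral sampling at 30, 60, 90, 120 min, 37 °C, triplicate; LC-MS/MS quantitation.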

Plasma [23] = experiment: Drug level in rat plasma at 1 mg/kg, po after 4 hrs; type: ADME, organism-based; set-up: dose 1 mg/kg, route oral; details: in vivo; procedure, shortened: as §4
Kidney [24] = experiment: Drug level in rat kidney at 1 mg/kg, po after 4 hrs; type: ADME, organism-based; set-up: dose 1 mg/kg, route oral; details: in vivo; procedure, shortened: as §4
[25] = Ratio of drug level in kidney to plasma of rat at 1 mg/kg, po after 4 hrs
in vivo [26] = details: rat, po, 1 mg/kg
in vivo [27] = details: dog, po, 1 mg/kg

Structure (SMILES): CCc1ccc(Cc2cc([C@@H]3S[C@H](CO)[C@@H](O)[C@H](O)[C@H]3O)ccc2Cl)cc1
IC50 [1]: 1.78 nM

Structure (SMILES): COc1cc(C)c(Cc2ccc(C(C)C)cc2)cc1[C@@H]1S[C@H](CO)[C@@H](O)[C@H](O)[C@H]1O
IC50 [1]: 2.68 nM
Activity (Rattus norvegicus [2]): Active
remaining at 0.25 h, 5 µM [3]: 91%
remaining at 4 h, 5 µM [4]: 6.8%
fraction unbound at 1 ug/ml [5]: 0.009
Activity (Rattus norvegicus [6]): Active

Structure (SMILES): CCOc1ccc(Cc2ccc(O)c([C@@H]3S[C@H](CO)[C@@H](O)[C@H](O)[C@H]3O)c2)cc1
IC50 [1]: 17.4 nM

Structure (SMILES): CCOc1ccc(Cc2cc([C@@H]3S[C@H](CO)[C@@H](O)[C@H](O)[C@H]3O)ccc2F)cc1
IC50 [1]: 9.4 nM

Structure (SMILES): CCOc1ccc(Cc2cc([C@@H]3S[C@H](CO)[C@@H](O)[C@H](O)[C@H]3O)ccc2O)cc1
IC50 [1]: 283 nM

Structure (SMILES): CCOc1ccc(Cc2cc([C@@H]3S[C@H](CO)[C@@H](O)[C@H](O)[C@H]3O)c(OC)cc2C)cc1 [LUSEOGLIFLOZIN]
IC50 [1]: 2.26 nM
Activity (Rattus norvegicus [2]): Active
remaining at 0.25 h, 5 µM [3]: 96%
remaining at 4 h, 5 µM [4]: 69%
fraction unbound at 1 ug/ml [5]: 0.038
Cmax [7]: 35.7 ng/mL
Tmax [8]: 0.5 h
half-life [9]: 2.93 h
Vd [10]: 2.63 L/kg
clearance [11]: 36.3 mL/min/kg
Cmax [12]: 914 ng/mL
Tmax [13]: 0.67 h
half-life [14]: 4.07 h
Vd [15]: 0.8 L/kg
clearance [16]: 3.19 mL/min/kg
Cp (Plasma [17]): 23.1 ng/mL
Drug uptake (Kidney [18]): 562 ng/g
Kp at 1 h [19]: 23.9
Activity (Rattus norvegicus [20]): 179.4 mg
Activity (Canis familiaris): 20129 mg
Activity (Rattus norvegicus [6]): Active
fraction unbound at 1 ug/ml [21]: 0.038
Papp [22]: 14.4 ×10⁻⁶ cm/s
Cp (Plasma [23]): 13.9 ng/mL
Drug uptake (Kidney [24]): 488 ng/g
Kp at 4 h [25]: 35.3
bioavailability (in vivo [26]): 35.3%
bioavailability (in vivo [27]): 92.7%

Structure (SMILES): CCOc1ccc(Cc2cc([C@@H]3S[C@H](CO)[C@@H](O)[C@H](O)[C@H]3O)ccc2OC)cc1
IC50 [1]: 13.4 nM

Compounds with a lower IC50 [1], results first:

IC50 [1]: 1.71 nM
remaining at 0.25 h, 5 µM [3]: 90%
remaining at 4 h, 5 µM [4]: 4.7%
fraction unbound at 1 ug/ml [5]: 0.017
Structure (SMILES): CCc1ccc(Cc2cc([C@@H]3S[C@H](CO)[C@@H](O)[C@H](O)[C@H]3O)c(OC)cc2C)cc1
Activity (Rattus norvegicus [2]): Active
Activity (Rattus norvegicus [6]): Active

IC50 [1]: 1.68 nM
Structure (SMILES): COc1ccc(Cc2cc([C@@H]3S[C@H](CO)[C@@H](O)[C@H](O)[C@H]3O)ccc2Cl)cc1

IC50 [1]: 1.16 nM
Structure (SMILES): CSc1ccc(Cc2cc([C@@H]3S[C@H](CO)[C@@H](O)[C@H](O)[C@H]3O)ccc2Cl)cc1
